Bioassay records (PubChem BioAssay)
TCR CD3 inh = inhibitors of human TCR-CD3 interaction. TAMRA-labeled TCR probe fluorescence, biochemical. inhibition, % at 9.4 µM. 360,000 compounds, 0.37% hits. AID 651800; in the data active means inhibition above about 19%;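 further: recombinant mutant TCR 2C K166C tagged with TAMRA read by polarization; 0% = receptor in buffer alone and 100% = receptor with positive control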
ABHD4 inh = inhibits mouse alpha/beta hydrolase domain 4; purified mABHD4, FP-Rh probe fluorescence polarization; inhibition, % at 8.92 µM; 370,000 compounds, 0.54% hits; AID 720543;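 active means inhibition exceeding the mean over every tested compound plus 3 SD, cut at about 30% in these data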;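 further: 0% = plate median of compound wells and 100% = S159A mutant with DMSO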
Target sequence (Q8VD66 whole entry, looked up, the tested form may be a part): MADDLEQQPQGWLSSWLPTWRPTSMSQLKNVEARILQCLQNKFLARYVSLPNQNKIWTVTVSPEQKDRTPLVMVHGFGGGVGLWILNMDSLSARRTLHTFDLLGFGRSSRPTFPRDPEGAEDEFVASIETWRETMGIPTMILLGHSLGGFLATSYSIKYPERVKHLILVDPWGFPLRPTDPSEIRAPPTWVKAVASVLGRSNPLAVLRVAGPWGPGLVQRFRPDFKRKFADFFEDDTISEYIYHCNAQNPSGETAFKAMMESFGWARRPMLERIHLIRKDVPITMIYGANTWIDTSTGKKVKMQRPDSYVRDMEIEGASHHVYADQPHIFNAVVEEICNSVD
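Material: mouse ABHD4 enzyme, wild type; Benchmarks: S159A mutant high control, sample median low control; Buffer or medium: HEPES pH 7.0, NaCl, Pluronic buffer; Signal: fluorescence polarization; Read-out: percent inhibition of probe binding, normalized to plate controls; Timing: pre-incubation 45 min, probe exposure 60 min, at 25 °C; Dosing: 8.92 µM, single dose.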
Tn7 DDE FP = inhibitors of Tn7 peptide binding to human fibrin DD(E) | FP displacement of FITC-Tn7 peptide from fibrin DD(E); 0% = median of compound wells per plate | inhibition, % at 8.3 µM | 370,000 compounds, 0.13% hits | AID 720508;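 active means inhibition above the mean of compounds falling within the control limits plus 3 SD of them, cut at about 14% in these data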;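 further: 0% = plate median of compound wells and 100% = 10 µM Aha-Tn7 peptide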
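Assay system: Human clot-derived fibrin DD(E) complex | Buffer or medium: Tris/NaCl/CaCl2 buffer, pH 7.8 | Repeats: One replicate per compound | Benchmarks: Aha-Tn7 high control | Measure: % inhibition scaled between sample-field median and high-control FP | Schedule: 10 min plus 3 h, room temperature | Signal: Fluorescence polarization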
Tn6 DDE FP = DD(E)-Tn6 binding inhibition, primary FP screen; AID 720509; inhibition, % at 8.3 µM; 370,000 compounds, 0.21% hits; Fibrin DD(E) TRITC-Tn6 fluorescence polarization displacement;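 active means inhibition above a per-campaign cutoff: mean of compounds within control limits plus 3 SD, cut at about 15% in these data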;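 further: 0% = median of all compound wells on the plate and 100% = blocking peptide control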
HTRA1 inh = HTRA1 (human) protease inhibition; recombinant HTRA1, FP-rhodamine activity-based probe, fluorescence polarization; inhibition, % at 5.96 µM; 340,000 compounds, 0.5% hits; in the data active means inhibition above about 36%;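 further: 0% = enzyme with DMSO and 100% = wells lacking enzyme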
SIAE primary = human SIAE inhibition, primary screen; Q9HAT2; 370,000 compounds, 0.69% hits; AID 1053197; inhibition, % at 9.66 µM; SIAE FP-Rh probe binding, fluorescence polarization;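 active means inhibition above a cutoff: mean of compounds within the control limits plus 3 SD of those, cut at about 17% in these data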;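 further: 0% = plate median of compound wells and 100% = probe without SIAE protein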
SIAE inh conf = confirmation of human SIAE inhibitors; SIAE FP-Rh activity-based probe, fluorescence polarization; inhibition, % at 9.66 µM; 2,300 compounds, 13% hits; AID 1117263; shares compounds with SIAE primary;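 active means mean inhibition of the replicates above the hit cutoff set in the primary screen, cut at about 17% in these data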;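 further: 0% = SIAE with DMSO and probe and 100% = probe without SIAE; inhibitors lower polarization as more probe stays unbound to SIAE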
An asterisk follows results filed as active; . = not tested or not shown; ! = a repeat was not active. A selection: hits, their analogues and other compounds. The true share with any hit is near 1.8%.

SMILES	TCR CD3 inh	ABHD4 inh	Tn7 DDE FP	Tn6 DDE FP	HTRA1 inh	SIAE primary	SIAE inh conf
C/C(=N\NC(=S)Nc1cccc(C)c1)c1cc2ccccc2o1	1	3	9	2	-8	19*	6
Cc1ccc(/C=C/C(=O)OCC(=O)c2ccc3c(c2)NC(=O)CO3)o1	5	0	5	8	-9	-1	.
O=c1[nH]c(-c2ccccc2)ncc1OCc1ccccc1	2	3	4	0	2	-5	.
COC(=O)[C@@]12C[C@@H](CC(=O)NCc3ccc(C)o3)C(=O)N(Cc3ccc4c(c3)OCO4)C1=CCC(C)(C)C2	-5	2	2	-1	.	17*	6
O=C(OC12CCCN(C1)/C(=C/c1ccc(Cl)cc1)C2)C1CCCCC1 (stereo not drawn)	.	0	-7	-5	.	18*	0
COc1cc(C(=O)N2CCN(C3CCCCC3)CC2)cc(OC)c1OC	6	10	-2	-9	5	18*	10
COc1ccc(NS(=O)(=O)c2cc(NC(=O)c3ccc(=O)[nH]c3)ccc2N2CCCC2)cc1	3	6	6	-9	0	23*	2
Nc1nc2c(ncn2[C@@H]2O[C@H](C(=O)N[C@H](Cc3ccccc3)C(=O)NC3CCCCC3)[C@@H](O)[C@H]2O)c(=O)[nH]1	0	7	-4	6	.	32*	35*
CC(COc1ccc(Br)cc1)CN1CCC(C(O)(c2ccccc2)c2ccccc2)CC1 (stereo not drawn)	.	12	-8	3	.	-2	.
O=S1(=O)c2ccc(Br)cc2OC[C@H](Cc2ccccc2)N1Cc1cn(Cc2ccc(F)cc2)nn1	.	-6	-5	-1	.	1	.
O=C(COc1ccc(F)c(Cl)c1)N[C@H]1CCCN(CC2CC2)C1	.	1	8	11	.	-3	.
CCN(Cc1ccccc1)C(=O)C1CCN(CC2CC=CCC2)CC1 (stereo not drawn)	-6	4	-3	2	9	22*	1
Nc1ccc2nn(-c3ccccc3)nc2c1	-4	6	2	-5	6	19*	6
C[C@@H]1CN([C@@H](C)CO)C(=O)CCCn2nncc2CO[C@H]1CN(C)S(=O)(=O)c1ccc(Oc2ccccc2)nc1	7	1	0	2	-4	4	.
COc1cc(NS(=O)(=O)c2ccc(NC(=O)CCC(=O)O)cc2)nc(OC)n1	1	0	-5	-7	3	17*	-7
CCC1OC(C(C)C)Cc2[nH][nH]c(=O)c21 (stereo not drawn)	-8	-2	0	3	.	17*	3
Cc1ccc(C(=O)NCCNC(=O)c2ccc(F)cc2)cn1	-6	3	-6	1	6	-6	.
C=CCn1c(C)nnc1SCC(=O)N1c2ccccc2NC(=O)C1(C)C	0	1	6	2	3	18*	-8
CC(=NN1CCN(Cc2ccccc2Cl)CC1)c1ccc(O)cc1	.	-6	3	-7	.	-5	.
CCOC(=O)c1c(C)[nH]c(C2=NNC(=Nc3ccc(OCC)cc3)SC2)c1C	-2	11	1	4	25	28*	1
CCn1cc(/C=C(\NC(=O)c2ccccc2)C(=O)NCCCn2ccnc2)c2ccccc21	-6	-5	2	-3	-3	2	.
CCCN(CCC)C(=O)c1c(NC(=O)CC)sc2c1CCCCC2	6	6	7	7	6	22*	-5
O=C(CNC(=O)C1CCCCC1)Nc1ccccc1Cl	5	-6	-3	2	8	80*	-1
Oc1c(C=C2N=c3ccccc3=N2)sc(=S)n1-c1ccc(F)cc1	2	-4	10	-3	0	18*!	0
COc1ccc(S(=O)(=O)N2CCOCC2)cc1NC(=O)c1c(-c2ccccc2)noc1C	3	-3	3	0	-8	2	.
